In ChEMBL document CHEMBL1145612, “Antagonists of the human adenosine A2A receptor. Part 2: Design and synthesis of 4-arylthieno[3,2-d]pyrimidine derivatives” (Bioorg Med Chem Lett, 2008):
Calls of active or inactive are those of the source. The calls are words filed in the database; no cut-off is given here.

Assays:
[1] = target: T1, Adenosine receptor A1 (Homo sapiens, UniProt P30542); assay: Binding affinity at human adenosine A1 receptor
T1 sequence (P30542 whole entry): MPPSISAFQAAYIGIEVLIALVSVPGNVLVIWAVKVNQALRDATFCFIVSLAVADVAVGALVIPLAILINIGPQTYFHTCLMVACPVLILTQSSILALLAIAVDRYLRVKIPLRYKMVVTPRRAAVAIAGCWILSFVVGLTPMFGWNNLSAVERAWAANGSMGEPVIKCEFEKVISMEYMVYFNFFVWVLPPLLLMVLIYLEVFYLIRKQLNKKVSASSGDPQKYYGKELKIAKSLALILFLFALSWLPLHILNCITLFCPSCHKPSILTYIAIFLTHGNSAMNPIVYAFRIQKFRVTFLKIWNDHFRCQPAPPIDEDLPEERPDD

[2] = tested on: Mus musculus; assay: Reversal of haloperidol-induced hypolocomotion in mouse at 30 mg/kg, ip; assay type: functional, organism-based; parameters: dose 30 mg/kg
In short: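 Haloperidol-induced hypolocomotion model in mice. Test compound was given intraperitoneally at 30 mg kg-1, and reversal of the reduced locomotion was assessed.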

[3] = target: T2, Adenosine receptor A2a (Homo sapiens, UniProt P29274); assay: Binding affinity at human adenosine A2A receptor
[4] = target: T2, Adenosine receptor A2a; assay: Agonist activity at human recombinant adenosine A2A receptor expressed in CHO cells assessed as calcium mobilization by FLIPR assay; assay type: functional, cell-based
[5] = target: T3, Adenosine receptor A2b (Homo sapiens, UniProt P29275); assay: Binding affinity at human adenosine A2B receptor
T3 sequence (P29275 whole entry): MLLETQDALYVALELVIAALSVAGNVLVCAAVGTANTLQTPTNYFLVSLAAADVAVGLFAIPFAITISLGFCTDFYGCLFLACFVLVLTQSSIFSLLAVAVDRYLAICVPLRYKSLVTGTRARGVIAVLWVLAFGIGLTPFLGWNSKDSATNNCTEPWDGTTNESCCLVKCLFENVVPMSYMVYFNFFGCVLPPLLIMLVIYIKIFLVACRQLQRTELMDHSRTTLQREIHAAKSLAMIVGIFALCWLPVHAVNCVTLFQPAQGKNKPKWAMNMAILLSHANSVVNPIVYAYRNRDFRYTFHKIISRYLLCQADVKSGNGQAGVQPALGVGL

[6] = target: T4, Adenosine receptor A3 (Homo sapiens, UniProt P0DMS8); assay: Binding affinity at human adenosine A3 receptor
T4 sequence (P0DMS8 whole entry): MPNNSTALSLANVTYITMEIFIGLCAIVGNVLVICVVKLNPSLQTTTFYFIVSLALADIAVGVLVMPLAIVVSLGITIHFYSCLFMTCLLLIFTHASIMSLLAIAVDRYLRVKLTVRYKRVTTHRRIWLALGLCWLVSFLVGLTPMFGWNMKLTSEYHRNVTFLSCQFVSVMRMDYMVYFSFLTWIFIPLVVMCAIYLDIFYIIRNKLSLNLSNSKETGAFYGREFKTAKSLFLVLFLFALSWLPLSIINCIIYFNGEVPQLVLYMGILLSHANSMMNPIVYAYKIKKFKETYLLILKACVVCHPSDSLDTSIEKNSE

[7] = tested on: Mus musculus; assay: Reversal of haloperidol-induced hypolocomotion in mouse at 10 mg/kg, sc; assay type: functional, organism-based; parameters: dose 10 mg/kg

T2 sequence (P29274 whole entry): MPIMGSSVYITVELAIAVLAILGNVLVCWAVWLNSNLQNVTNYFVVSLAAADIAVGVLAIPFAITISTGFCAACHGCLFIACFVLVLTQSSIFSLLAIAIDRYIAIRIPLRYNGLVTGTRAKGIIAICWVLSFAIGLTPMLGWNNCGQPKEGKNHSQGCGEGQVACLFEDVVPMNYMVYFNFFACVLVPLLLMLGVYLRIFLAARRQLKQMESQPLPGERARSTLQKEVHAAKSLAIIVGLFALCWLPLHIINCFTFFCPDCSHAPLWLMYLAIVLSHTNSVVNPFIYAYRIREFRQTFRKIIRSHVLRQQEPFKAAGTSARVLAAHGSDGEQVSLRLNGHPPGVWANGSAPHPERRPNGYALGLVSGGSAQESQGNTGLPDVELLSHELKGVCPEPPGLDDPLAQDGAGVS

## OCCNc1nc(-c2cccs2)c2sccc2n1
[1]
  Ki: 401 nM
[2]
  Activity: Active
[3]
  Ki: 172 nM
[4]
  EC50: > 10000 nM

## CN(C)c1nc(-c2ccco2)c2sccc2n1
[1]
  Ki: 2200 nM
[2]
  Activity: Active
[3]
  Ki: 60 nM
[4]
  EC50: > 10000 nM

## CCc1nc(-c2cccc(C)n2)c2sccc2n1
[1]
  Ki: 1270 nM
[2]
  Activity: inactive

## CN(C)c1nc(-c2cn[nH]c2)c2sccc2n1
[1]
  Ki: 5510 nM
[3]
  Ki: 3080 nM
[4]
  EC50: > 10000 nM

## CCc1nc(-c2ccco2)c2sccc2n1
[1]
  Ki: 3210 nM
[3]
  Ki: 30 nM
[4]
  EC50: > 10000 nM

## Clc1nc(-c2nccs2)c2sccc2n1
[1]
  Ki: 615 nM
[3]
  Ki: 20 nM
[4]
  EC50: > 10000 nM

## Cc1ccc(-c2nc(N(C)C)nc3ccsc23)nc1
[1]
  Ki: 1260 nM
[2]
  Activity: inactive
[3]
  Ki: 19 nM
[4]
  EC50: > 10000 nM

## CC(C)c1nc(-c2nccs2)c2sccc2n1
[1]
  Ki: 208 nM
[2]
  Activity: Active
[3]
  Ki: 1.4 nM
[5]
  Ki: 865 nM
[4]
  EC50: > 10000 nM
[6]
  Ki: 476 nM

## Nc1nc(-c2ccco2)c2sccc2n1
[2]
  Activity: Active
[4]
  EC50: > 10000 nM

## OC[C@@H]1CCCN1c1nc(-c2nccs2)c2sccc2n1
[1]
  Ki: 14 nM
[2]
  Activity: Active
[5]
  Ki: 2480 nM
[6]
  Ki: 456 nM

## CC(C)(C)c1nc(-c2nccs2)c2sccc2n1
[1]
  Ki: 240 nM
[2]
  Activity: inactive
[3]
  Ki: 3.1 nM
[4]
  EC50: > 10000 nM

## CN(C)c1nc(-c2ncc[nH]2)c2sccc2n1
[1]
  Ki: 5770 nM
[2]
  Activity: Active
[3]
  Ki: 299 nM
[4]
  EC50: > 10000 nM

## CCNc1nc(-c2cccs2)c2sccc2n1
[1]
  Ki: 813 nM
[2]
  Activity: inactive
[3]
  Ki: 154 nM
[4]
  EC50: > 10000 nM

## CN(C)c1nc(-c2nccs2)c2sccc2n1
[1]
  Ki: 366 nM
[2]
  Activity: Active
[3]
  Ki: 2.3 nM
[5]
  Ki: 1560 nM
[4]
  EC50: > 10000 nM
[6]
  Ki: 1760 nM

## Nc1nc(-c2nccs2)c2sccc2n1
[1]
  Ki: 675 nM
[2]
  Activity: Active
[4]
  EC50: > 10000 nM

## CCNc1nc(-c2ccco2)c2sccc2n1
[1]
  Ki: 375 nM
[2]
  Activity: Active
[3]
  Ki: 58 nM
[4]
  EC50: > 10000 nM

## CN(C)c1nc(-c2cccs2)c2sccc2n1
[1]
  Ki: 1960 nM
[2]
  Activity: inactive
[3]
  Ki: 55 nM
[4]
  EC50: > 10000 nM

## OCCNc1nc(-c2ccco2)c2sccc2n1
[1]
  Ki: 868 nM
[2]
  Activity: inactive
[3]
  Ki: 203 nM
[4]
  EC50: > 10000 nM

## Clc1nc(-c2cccs2)c2sccc2n1
[1]
  Ki: 2040 nM
[2]
  Activity: inactive
[3]
  Ki: 391 nM
[4]
  EC50: > 10000 nM

## CN(C)c1nc(-c2ccccn2)c2sccc2n1
[1]
  Ki: 1590 nM
[3]
  Ki: 26 nM
[4]
  EC50: > 10000 nM

## Cc1cnc(-c2nc(N(C)C)nc3ccsc23)s1
[1]
  Ki: 908 nM
[2]
  Activity: inactive
[3]
  Ki: 5.7 nM
[4]
  EC50: > 10000 nM

## CCc1nc(-c2ccoc2)c2sccc2n1
[1]
  Ki: 10000 nM
[3]
  Ki: 681 nM
[4]
  EC50: > 10000 nM

## c1csc(-c2nc(C3CC3)nc3ccsc23)n1
[1]
  Ki: 259 nM
[7]
  Activity: Active
[2]
  Activity: Active
[5]
  Ki: 910 nM
[6]
  Ki: 945 nM

## OCCNc1nc(-c2nccs2)c2sccc2n1
[1]
  Ki: 57 nM
[2]
  Activity: Active
[3]
  Ki: 18 nM
[4]
  EC50: > 10000 nM

## Cc1nc(-c2nc(N(C)C)nc3ccsc23)sc1C
[1]
  Ki: 254 nM
[2]
  Activity: inactive
[3]
  Ki: 6.6 nM
[4]
  EC50: > 10000 nM

## OC[C@H]1CCCN1c1nc(-c2nccs2)c2sccc2n1
[1]
  Ki: 250 nM
[2]
  Activity: Active

## CCc1nc(-n2nccn2)c2sccc2n1
[1]
  Ki: 4940 nM
[3]
  Ki: 779 nM
[4]
  EC50: > 10000 nM

## COc1nc(-c2cccs2)c2sccc2n1
[1]
  Ki: 1590 nM
[2]
  Activity: inactive
[3]
  Ki: 444 nM
[4]
  EC50: > 10000 nM

## CN(C)c1nc(-c2ccoc2)c2sccc2n1
[1]
  Ki: 3470 nM
[3]
  Ki: 748 nM
[4]
  EC50: > 10000 nM

## CCc1nc(-c2nccs2)c2sccc2n1
[1]
  Ki: 388 nM
[2]
  Activity: Active
[3]
  Ki: 1.6 nM
[5]
  Ki: 721 nM
[4]
  EC50: > 10000 nM
[6]
  Ki: 1810 nM

## CN(C)c1nc(-c2cc3ccccc3s2)c2sccc2n1
[1]
  Ki: 1260 nM
[3]
  Ki: 1330 nM
[4]
  EC50: > 10000 nM

## CNc1nc(-c2ccco2)c2sccc2n1
[1]
  Ki: 568 nM
[2]
  Activity: Active
[3]
  Ki: 40 nM
[4]
  EC50: > 10000 nM

## Cc1csc(-c2nc(N(C)C)nc3ccsc23)n1
[1]
  Ki: 303 nM
[2]
  Activity: Active

## CCc1nc(-c2ncc[nH]2)c2sccc2n1
[1]
  Ki: 5530 nM
[2]
  Activity: Active
[3]
  Ki: 142 nM
[4]
  EC50: > 10000 nM

## CCc1nc(-c2cccs2)c2sccc2n1
[1]
  Ki: 1470 nM
[2]
  Activity: inactive
[3]
  Ki: 69 nM
[4]
  EC50: > 10000 nM

## CN(C)c1nc(-c2nccn2C)c2sccc2n1
[1]
  Ki: 1100 nM
[2]
  Activity: inactive
[3]
  Ki: 14 nM
[4]
  EC50: > 10000 nM

## CN(C)c1nc(-c2cnccn2)c2sccc2n1
[1]
  Ki: 990 nM
[2]
  Activity: inactive
[3]
  Ki: 81 nM
[4]
  EC50: > 10000 nM

## CCc1nc(-c2ccccn2)c2sccc2n1
[1]
  Ki: 917 nM
[2]
  Activity: Active
[3]
  Ki: 13 nM
[4]
  EC50: > 10000 nM

## CCc1nc(-c2nc(C)cs2)c2sccc2n1
[1]
  Ki: 413 nM
[2]
  Activity: Active
[3]
  Ki: 2.1 nM
[4]
  EC50: > 10000 nM
